KCNK9 block – inhibitors of human KCNK9 two-pore domain potassium channel; 1.2% of 310,000 active; Q9NPC2; AID 488922; B-score at 10 µM; HEK293 KCNK9, FluxOR thallium flux fluorescence; stronger effect = lower value;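 active = ratio B-score over 3 SD below the library mean, with starting fluorescence within 5 SD of its mean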;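 note: negative B-score means less thallium flux so channel inhibition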
KCNQ1 pot – human KCNQ1 channel potentiation or activation | P51787 | CHO-K1 KCNQ1, thallium flux FluxOR fluorescence; stronger effect = higher value | B-score at 10 µM | 0.35% of 310,000 active | AID 2648;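 active = fluorescence ratio B-score, a plate-corrected score, at least three library SD, with initial intensity B-score within 5 SD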
Target sequence (P51787 whole entry, looked up): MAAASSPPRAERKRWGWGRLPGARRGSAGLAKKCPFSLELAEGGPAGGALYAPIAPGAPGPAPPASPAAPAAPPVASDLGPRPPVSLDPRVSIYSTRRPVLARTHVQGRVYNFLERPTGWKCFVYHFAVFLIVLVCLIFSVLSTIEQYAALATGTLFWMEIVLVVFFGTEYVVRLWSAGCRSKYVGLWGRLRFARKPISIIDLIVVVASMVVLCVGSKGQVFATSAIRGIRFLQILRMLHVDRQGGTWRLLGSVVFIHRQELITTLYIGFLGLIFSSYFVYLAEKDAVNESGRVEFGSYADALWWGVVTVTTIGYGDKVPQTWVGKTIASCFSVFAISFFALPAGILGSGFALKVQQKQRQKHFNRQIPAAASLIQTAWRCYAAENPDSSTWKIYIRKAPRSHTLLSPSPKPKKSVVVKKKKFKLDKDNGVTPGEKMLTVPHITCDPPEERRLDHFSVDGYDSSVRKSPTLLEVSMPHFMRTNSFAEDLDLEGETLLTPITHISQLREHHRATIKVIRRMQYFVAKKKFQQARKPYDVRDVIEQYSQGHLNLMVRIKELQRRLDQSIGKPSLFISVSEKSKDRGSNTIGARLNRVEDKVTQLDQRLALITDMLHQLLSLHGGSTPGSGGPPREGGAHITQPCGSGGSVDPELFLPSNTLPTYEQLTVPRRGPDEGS
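System: Stable KCNQ1 CHO-K1 line | Incubation: 90 min dye loading and 20 min compound exposure, both at room temperature | Measure: Ratio B score | Medium: Assay buffer for compound exposure, DMSO matched across wells | Compound dosing: Single-concentration screen | Probe or stimulus: K+/Tl+ depolarizing stimulus | Measured by: Kinetic FluxOR fluorescence, 10 s baseline plus 110 s post-stimulus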
KCNQ1 inh – blocks the human KCNQ1 potassium channel; B-score at 10 µM; AID 2642; CHO-K1 KCNQ1, FluxOR thallium flux fluorescence; stronger effect = higher value; P51787; 1.3% of 310,000 active;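 active = compounds whose thallium flux B-score, printed positive for inhibition, exceeds three library SD while starting fluorescence stays within three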;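 note: channel opened by potassium depolarization with thallium stimulus after 20 min compound exposure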
KCC2 mod – modulators of human KCC2 chloride dependent transport. AID 1456. 2.2% of 190,000 active. KCC2 cells, thallium flux FluoZin-2 fluorescence. B-score of Tl+ flux slope (higher = more flux/activation; lower = inhibition) at 10 µM;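 active = thallium flux slope and its plate-corrected score both differing from the plate sample mean at a set confidence after two filtering rounds, in either direction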;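 note: slope of fluorescence scaled to starting intensity during 10 to 20 s after thallium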
KCNK3 inh – human KCNK3 channel inhibition, primary screen; B-score at 10 µM; 0.84% of 340,000 active; CHO-KCNK3 thallium flux, FluxOR fluorescence; stronger effect = lower value; AID 602410;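 active = B-score under library mean minus 4 SD, starting fluorescence ratio at most library mean plus 5 SD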;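 note: more negative B-score means stronger inhibition of thallium flux through KCNK3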
hERG rescue – compounds protecting human hERG from proarrhythmic drug block | Q12809 | CHO-hERG, FluxOR thallium flux, dofetilide IC70 present | activation (rescue from dofetilide block), less the hit threshold, % at 10 µM | 0.51% of 310,000 active | AID 1511;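 active = activation above the mean of controls blocked by dofetilide plus 5 SD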;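 note: thallium influx through hERG after potassium depolarization seen as dye fluorescence rise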
KCNK3 confirm – human KCNK3 channel inhibition, confirmation assay; 99% of 2,400 active; shares compounds with KCNK3 inh; AID 651638; CHO-KCNK3 thallium flux, FluxOR fluorescence; 0% buffer, 100% carvedilol maximal block; ratio percent of control, % at 10 µM;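 active = ratio percent of control, averaged over triplicates, above buffer control mean plus 5 SD, cut at about 64% in these data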;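 note: ratio is the fluorescence rise from min to max over baseline after thallium stimulus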
KCNK3 noninduced – KCNK3 inhibitor counter-screen hit in non-induced cells | shares compounds with KCNK3 inh | non-induced KCNK3 parental cells, FluxOR thallium flux; stronger effect = lower value | thallium flux ratio (lower = more inhibition) at 10 µM | 40% of 2,400 active | AID 651747;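 active = thallium flux ratio, averaged over three wells, more than 5 SD below the buffer control mean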;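 note: host cells are CHO cells without KCNK3 induction; ratio is peak minus trough fluorescence over baseline then normalized to buffer controls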
Active calls of the source: *; i = inactive; . = not tested or not shown. Shown are actives, neighbours in structure and some others; about 4.1% of the full set was active somewhere.

SMILES	KCNK9 block	KCNQ1 pot	KCNQ1 inh	KCC2 mod	KCNK3 inh	hERG rescue	KCNK3 confirm	KCNK3 noninduced
CCC(c1nnnn1Cc1ccccc1)N1CCN(C(=O)c2ccco2)CC1 (stereo not drawn)	i	i	i	.	-11.9*	-8.7	72.0*	i
COc1ccccc1NS(=O)(=O)c1ccc(C(=O)N2CCN(c3ccccn3)CC2)cc1	.	.	.	.	i	.	.	.
CC(=O)c1ccc(-n2ccc(=O)cc2)cc1	i	i	i	.	i	-5.8	.	.
CC(C)(O)[C@@H]1CC[C@@](C)(C2CC[C@]3(C)C2[C@H](O)CC2[C@@]4(C)CC[C@H](O)C(C)(C)C4[C@@H](O[C@H]4O[C@@H](CO)[C@H](O)[C@@H](O)[C@@H]4O[C@@H]4O[C@H](CO)[C@@H](O)[C@H](O)[C@H]4O)C[C@]23C)O1 (stereo in doubt)	.	.	.	.	i	.	.	.
COc1ccc(S(N)(=O)=O)cc1C(=O)NC1CCCc2ccccc21 (stereo not drawn)	i	i	i	.	i	-3.5	.	.
Cc1cccc2c1-c1sc(C(=O)N3CCc4ccccc4C3)cc1CO2	i	i	i	-1.18	-8.74*	-7.2	87.3*	0.139*
CCc1ccc(NC(=O)c2cccc(C(=O)Nc3ccc(CC)cc3)n2)cc1	i	i	i	.	i	-13.8	.	.
CCCC(=O)C1=C(O)C(C(=O)OC)C(C)(C)CC1=Nc1ccccc1 (stereo not drawn)	i	i	i	-2.51	i	-8.9	.	.
CCOC(=O)c1cc2c(=O)n3ccccc3nc2n(Cc2ccco2)c1=NC(=O)c1ccccc1OCC	i	i	i	-0.592	-8.82*	-11.8	91.3*	i
CSc1ccc(CNC(=O)C(C)n2nc(C)c3c(C)n(-c4ccccc4)nc3c2=O)cc1 (stereo not drawn)	i	i	i	.	i	-8.7	.	.
COc1ccc(Cn2c(/C=C/c3ccccc3)nc3ccccc32)cc1	-6.75*	i	i	-0.00722	-9.49*	-7.7	100.7*	0.154*
COc1ccc(C2C(C(=O)c3ccco3)=C(O)C(=O)N2Cc2cccnc2)cc1OC (stereo not drawn)	i	i	i	0.0808	-9.25*	-0.5	63.7*	i
Nc1nc(OCC2CCCCC2)c2[nH]cnc2n1	i	i	i	.	i	-3.4	.	.
Cc1cccc(N2CN(S(=O)(=O)c3cccc([N+](=O)[O-])c3)c3nc4ccccc4nc32)c1	.	.	.	.	i	.	.	.
O=C(CC(c1ccccc1)c1ccccc1)Nc1ccc(O)cc1	i	i	i	.	-9.71*	-8.8	88.0*	i
Cc1ccc(C)c(CSCC(=O)NCc2cccs2)c1	i	i	i	-0.124	-10.9*	-2.7	84.3*	i
O=c1oc2cc(Oc3c([N+](=O)[O-])cc(C(F)(F)F)cc3[N+](=O)[O-])ccc2c2c1CCCC2	i	i	11*	-0.499	-9.74*	-21.3	136.0*	0.142*
CS(=O)(=O)N1CCN(c2ccccc2NC(=S)NC(=O)c2cccs2)CC1	i	i	i	0.983	i	-15.5	.	.
CCN(CC)c1nc(-c2ccc(C(=O)NN)cc2)nc(-c2ccc(C(=O)NN)cc2)n1	i	i	i	.	-8.82*	-0.7	52.3*	i
CCOC(=O)Cc1csc(NC(=O)c2ccc(C)c(S(=O)(=O)N3CCOCC3)c2)n1	.	.	.	.	i	.	.	.
COc1ccc(OC)c(NC(=O)CSc2ccc3ccccc3c2)c1	i	i	i	-0.702	-10.9*	-6.1	117.7*	i
CCC(C(=O)NCCc1ccc(C)cc1)n1nc(C)c2c(C)n(-c3ccccc3)nc2c1=O (stereo not drawn)	i	i	i	.	-9.38*	-5.3	99.0*	i
CC1CCc2sc(C(=O)N/N=C/c3ccc(O)cc3)cc2C1 (stereo not drawn)	i	i	i	.	-10.3*	-5.2	57.3*	i
COc1ccc(C2=NS(=O)(=O)N(C)C(C(=O)Nc3cc(C)ccc3O)=C2)cc1OC	i	i	9*	.	-9.23*	-34.7	95.3*	i
NC(=O)/C=C\c1cn(-c2ccccc2)nc1-c1ccc2c(c1)OCCO2	i	i	i	0.634	i	-7.7	.	.
SMILES	KCNK9 block	KCNQ1 pot	KCNQ1 inh	KCC2 mod	KCNK3 inh	hERG rescue	KCNK3 confirm	KCNK3 noninduced
CCNC(=S)N1CCc2cc(OC)c(OC)cc2C1COc1ccc(F)cc1 (stereo not drawn)	i	i	i	-0.25	-8.71*	-10.0	102.0*	i
Cc1sc2nc(SCc3nc(-c4cccs4)no3)n(-c3ccccc3)c(=O)c2c1C	-7.66*	i	i	.	-12.5*	-8.9	108.7*	i
CCn1nc(C)c(CN2CCC(C(=O)Nc3cccc(-c4cccc(Cl)c4)c3)CC2)c1C	i	i	i	.	i	-23.4	.	.
CCc1nc(SCC(=O)c2ccccc2)c2ccccc2n1	i	i	i	-0.0894	-9.44*	-7.3	87.7*	i
COc1ccc(OC)c(-c2csc(N(CC3CCCO3)C(=O)C3CCCCC3)n2)c1 (stereo not drawn)	i	i	i	-0.18	-9.47*	-8.5	92.7*	i
CCN1C(=O)C(CC(=O)Nc2ccc(OC)cc2)N(CCc2ccc(F)cc2)C1=S (stereo not drawn)	i	i	i	-0.0491	-9.01*	-31.3	116.3*	i
CC(=O)Oc1ccc(C23c4ccccc4C2(OC(C)=O)c2cc(OC(C)=O)ccc23)cc1 (stereo not drawn)	.	.	.	.	i	.	.	.
O=C(NN=Cc1ccccc1OC(F)F)c1ccc(NS(=O)(=O)c2cccs2)cc1	.	.	.	.	i	.	.	.
Cc1ccccc1-n1ncc(C(C)NS(=O)(=O)c2sccc2C)c1C (stereo not drawn)	i	i	i	.	i	-6.2	.	.
Cc1ccc(NC(=O)COC(=O)c2ccco2)cc1S(=O)(=O)N1CCOCC1	.	.	.	.	i	.	.	.
CC(Oc1ccc2cc(-c3ccccc3)c(=O)oc2c1)C(=O)NCC1CCC(C(=O)O)CC1 (stereo not drawn)	i	i	i	.	i	-10.8	.	.
Cc1cccc(-c2cc3nc4c(c(N5CCCC(O)C5)n3n2)CCC4)c1 (stereo not drawn)	i	i	i	.	-10.1*	-2.6	102.7*	i
CCc1c(-c2ccccc2)nc2nc(C)c(C)nn12	i	i	i	.	-8.91*	-7.8	104.3*	0.139*
O=C(CSC1=NCCS1)Nc1nc2ccccc2s1	i	i	i	-1.15	i	-1.3	.	.
CCc1ccc(NC(=O)c2cnc(SC)nc2C)cc1	i	i	i	.	i	-9.4	.	.
CSCCC(N=C1NS(=O)(=O)c2ccccc21)C(=O)NCCc1ccccc1 (stereo not drawn)	i	i	i	.	i	-18.1	.	.
CO[C@@]12[C@@H]3N[C@@H]3CN1C1=C(C(=O)C(N)=C(C)C1=O)[C@@H]2COC(N)=O	.	.	.	.	i	.	.	.
CC[C@H](C)/C=C(C)/C=C/C1=CC2=CC(=O)[C@]3(C)OC(=O)[C@@H](C(C)=O)[C@@H]3C2=CO1	i	i	6*	-0.914	-9.02*	-24.0	122.0*	0.0783*
CN1/C(=C\C=Nc2ccc3ccccc3c2)C(C)(C)c2ccccc21	.	.	.	.	i	.	.	.

From PubChem BioAssay
